According to ChEMBL document CHEMBL2057190, “Short synthesis and antimalarial activity of fagaronine” (Bioorg Med Chem, 2012):
pIC50: −log10 of the molar value.

Experiments:
[1] = test system: Plasmodium vinckei petteri; assay: Antiplasmodial activity Plasmodium vinckei petteri infected in CD mouse assessed as survival of infected mouse at 1 mg/kg/day, ip administered from day 0 to day 3 and measured on day 4 (reference value: 9.5 days); assay type: functional; settings: route intraperitoneal
[2] = test system: Plasmodium vinckei petteri; assay: Antiplasmodial activity Plasmodium vinckei petteri infected in ip dosed CD mouse assessed as suppression of parasitaemia administered from day 0 to day 3 and measured on day 4 by Giemsa staining; assay type: functional
How it was run: (§1)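 Female CD mice (mean weight 20 2 g) were infected on day 0 with 10⁶ P. vinckei petteri-infected red cells in RPMI. Groups of five received drug intraperitoneally daily from day 0 to 3. On day 4, parasitaemia was counted on Giemsa-stained smears (at least 5000 erythrocytes). Inhibition % = (control − treated)/control × 100, with RPMI-only mice as controls. ED₅₀ was taken as the dose giving 50% inhibition.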

[3] = test system: Plasmodium vinckei petteri; assay: Antiplasmodial activity Plasmodium vinckei petteri infected in CD mouse assessed as survival of infected mouse at 10 mg/kg/day, ip administered from day 0 to day 3 and measured on day 4 (reference value: 9.5 days); assay type: functional; settings: route intraperitoneal
Vero = assay: Cytotoxicity against african green monkey Vero cells; assay type: cell-based; settings: Chlorocebus sabaeus
[4] = test system: Plasmodium vinckei petteri; assay: Antiplasmodial activity Plasmodium vinckei petteri infected in CD mouse assessed as suppression of parasitaemia at 10 mg/kg/day, ip administered from day 0 to day 3 and measured on day 4 by Giemsa staining relative to control; assay type: functional; settings: route intraperitoneal; how it was run: as §1
[5] = test system: Plasmodium vinckei petteri; assay: Antiplasmodial activity Plasmodium vinckei petteri infected in CD mouse assessed as suppression of parasitaemia at 1 mg/kg/day, ip administered from day 0 to day 3 and measured on day 4 by Giemsa staining relative to control; assay type: functional; settings: route intraperitoneal; how it was run: as §1
[6] = test system: Plasmodium vinckei petteri; assay: Antiplasmodial activity Plasmodium vinckei petteri infected in CD mouse assessed as survival of infected mouse at 5 mg/kg/day, ip administered from day 0 to day 3 and measured on day 4 (reference value: 9.5 days); assay type: functional; settings: route intraperitoneal
[7] = test system: Plasmodium vinckei petteri; assay: Antiplasmodial activity Plasmodium vinckei petteri infected in CD mouse assessed as survival of infected mouse at 2.5 mg/kg/day, ip administered from day 0 to day 3 and measured on day 4 (reference value: 9.5 days); assay type: functional; settings: route intraperitoneal
[8] = test system: Plasmodium vinckei petteri; assay: Antiplasmodial activity Plasmodium vinckei petteri infected in CD mouse assessed as suppression of parasitaemia at 2.5 mg/kg/day, ip administered from day 0 to day 3 and measured on day 4 by Giemsa staining relative to control; assay type: functional; settings: route intraperitoneal; how it was run: as §1
Plasmodium falciparum [9] = assay: Antiplasmodial activity against chloroquine-sensitive Plasmodium falciparum 3D7 assessed as [3H]hypoxanthine incorporation after 48 hrs; assay type: functional, organism-based
How it was run: (§2)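 P. falciparum was cultured per Trager–Jensen with modifications and synchronised by magnetic concentration plus 5% sorbitol lysis. Cultures, mostly at ring stage, were exposed to increasing drug dilutions in triplicate for 48 h. Growth was measured by [³H]-hypoxanthine incorporation to give IC₅₀. Values are means of two independent experiments run in triplicate.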

Mus musculus = assay: Toxicity in CD mouse infected with Plasmodium venckei petteri at 10 mg/kg/day, ip administered from day 0 to day 3; assay type: organism-based; parameters: route intraperitoneal; settings: in vivo
How it was run: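 CD female mice infected with 10⁶ P. vinckei petteri-infected red cells were given drug ip daily on days 0–3 and observed for signs of acute toxicity. Survival was followed for 13 days post-infection.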

[10] = test system: Plasmodium vinckei petteri; assay: Antiplasmodial activity Plasmodium vinckei petteri infected in CD mouse assessed as suppression of parasitaemia at 5 mg/kg/day, ip administered from day 0 to day 3 and measured on day 4 by Giemsa staining relative to control; assay type: functional; settings: route intraperitoneal; how it was run: as §1
Plasmodium falciparum [11] = assay: Antiplasmodial activity against chloroquine-resistant Plasmodium falciparum FcB1/Columbia assessed as [3H]hypoxanthine incorporation after 48 hrs; assay type: functional, organism-based; how it was run: as §2
[12] = Selectivity ratio of IC50 for african green monkey Vero cells to IC50 for […] Plasmodium falciparum FcB1/ Columbia; assay type: ADME, cell-based; settings: read-out: Ratio IC50
How it was run: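 Selectivity index = Vero IC₅₀ / FcB1 IC₅₀. Vero cells were grown as for P. falciparum but with 10% foetal calf serum in place of 5% human serum, exposed to increasing concentrations for 48 h, and growth read by [³H]-hypoxanthine incorporation against untreated wells (100%). Doxorubicin served as control.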

Plasmodium falciparum [13] = assay: Antiplasmodial activity against chloroquine-resistant Plasmodium falciparum FcM29 assessed as [3H]hypoxanthine incorporation after 48 hrs; assay type: functional, organism-based; how it was run: as §2

Compound | MSD [1] | ED50 [2] | MSD [3] | pIC50 (Vero) | inhibition in vivo at 10 mg/kg/day [4] | inhibition in vivo at 1 mg/kg/day [5] | MSD [6] | MSD [7] | inhibition in vivo at 2.5 mg/kg/day [8] | pIC50 (Plasmodium falciparum [9]) | Activity (Mus musculus) | inhibition in vivo at 5 mg/kg/day [10] | pIC50 (Plasmodium falciparum [11]) | selectivity ratio [12] | pIC50 (Plasmodium falciparum [13])
CCN(CC)CCCC(C)Nc1ccnc2cc(Cl)ccc12 (configuration not stated) [CHLOROQUINE] | 9.5 days | 5.5 mg/kg/day | >13 days | < 4.30 | 94.8% | 3.2% |  |  |  |  |  |  |  |  | 
COc1cc2c(ccc3c4cc(OC)c(OC)cc4c[n+](C)c23)cc1O.[I-] [FAGARONINE IODIDE] | 8.6 days | 6 mg/kg/day | >13 days | < 4.68 | 91.5% | 4.8% | 10.7 days | 11.5 days | 27% | 8.12 | Non-toxic | 38.1% | 7.83 | > 1400 | 8.13
COc1cccc2c1C(=O)c1c(O)c3c(c(O)c1C2=O)C[C@@](O)(C(=O)CO)C[C@@H]3O[C@H]1C[C@H](N)[C@H](O)[C@H](C)O1 [DOXORUBICIN] |  |  |  | 5.19 |  |  |  |  |  |  |  |  |  |  | 
